Bioassay records from PubChem.
Sampled rows, rich in hits. Any-hit rate of the full collection: about 2.2%.
Ba/F3 V617F tox: loss of viability in JAK2V617F-driven Ba/F3 cells. Ba/F3 EpoR-JAK2V617F viability, ATP luminescence. inhibition, % at 5.6 µM. actives 1.1% (n = 220,000);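 active means inhibition above the campaign mean plus 3 SD over all tested compounds, cut at about 24% in these data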;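 further: cytokine-independent growth of Ba/F3 cells driven by EpoR plus mutant JAK2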
b-catenin transl: beta-catenin nuclear translocation modulation; HeLa beta-catenin nuclear translocation, immunofluorescence imaging; nuclear translocation activity, % at 5 µM; actives 0.3% (n = 190,000);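 active means nuclear translocation activity above 50% at 5 µM, with a well cell count of 50 or more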;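 further: per-cell ratio of nuclear to cytoplasmic median beta-catenin stain intensity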
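Technique: fluorescence imaging of beta-catenin antibody stain plus DAPI / Material: human HeLa cell line / Incubation: compound treatment 24 h, 37°C, 5% CO2 / Read-out basis: % activation of per-cell nuclear versus cytoplasmic median beta-catenin signal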
BaF3 parental: counter-screen for JAK2V617F inhibitors: parental Ba/F3 viability inhibitors; CellTiter-Glo ATP luminescence; inhibition, % at 5.6 µM; actives 1.1% (n = 220,000);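 active means inhibition above a per-campaign cutoff, the mean inhibition of all tested compounds plus 3 SD, cut at about 27% in these data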
MT stabilize HCS: stabilizes microtubules in HeLa cells. HeLa tubulin immunostaining HCS, 24 h; share of cells brighter than vehicle mean+2SD. % tubulin-high responders, % at 10 µM. actives 0.83% (n = 200,000);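 active means plate Z-score above 3 for both tubulin-high and condensed-nucleus cell shares, with cell loss under 80%, at 10 µM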;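 further: anti alpha tubulin signal scored within the nucleus-defined area of each cell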
APP transl inh: APP translation inhibition. AID 1285. SH-SY5Y APP 5'UTR-luciferase reporter, luminescence. actives 0.82% (n = 190,000). inhibition, % at 2 µM;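 active means inhibition above a set limit, derived from the sample mean plus 3 SD, cut at about 45% in these data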
IEC-6 cytotox: IEC-6 cytotoxicity, counter-screen for KLF5 inhibitors; luminescence viability; inhibition, % at 5 µM; actives 0.78% (n = 290,000); in the data active means inhibition above about 22%
Large screens that a line does not name were inactive.

CCOC(=O)CC(NC(=O)C(Cc1ccc(N(CCCl)CCCl)cc1)NC(C)=O)C(=O)OCC (stereo not drawn)	APP transl inh 86
Cn1c(O)c(C=Nc2ccc(F)cc2)c(=O)[nH]c1=O	none (no result: Ba/F3 V617F tox, b-catenin transl, BaF3 parental, MT stabilize HCS, APP transl inh)
O=C(c1ccc2c(c1)ncn2C1CCCCC1)N1CCC2(CC1)OCCO2	MT stabilize HCS 27
O=C(Cn1cc(C(=O)c2ccccc2)c2ccccc21)NCc1ccco1	MT stabilize HCS 31
CN(C)C(Cc1ccccc1)C(=O)c1c[nH]c2ccccc12 (stereo not drawn)	none (no result: Ba/F3 V617F tox, b-catenin transl, BaF3 parental, MT stabilize HCS, APP transl inh)
C=CCN1C(=O)NC(=O)/C(=C/C=C/c2ccccc2)C1=O	APP transl inh 74
Cc1ncc([N+](=O)[O-])n1CCOc1nonc1N	none
COc1ccc(C2NCc3ccc4c(c3-n3cccc32)OCO4)cc1O (stereo not drawn)	Ba/F3 V617F tox 75, BaF3 parental 73, MT stabilize HCS 29, APP transl inh 94, IEC-6 cytotox 74 (no result: b-catenin transl)
Cc1cc([N+](=O)[O-])c2ccccc2[n+]1[O-]	Ba/F3 V617F tox 100, BaF3 parental 106, IEC-6 cytotox 101 (no result: MT stabilize HCS, APP transl inh)
O=C1CC(c2ccccc2)CC(O)=C1C=NCCN1CCN(C(=O)Cc2ccccc2)CC1 (stereo not drawn)	BaF3 parental 28 (no result: b-catenin transl)
CCOC(=O)C1CCN(/C=C2/C(=O)NC(=O)N(Cc3ccco3)C2=O)CC1	MT stabilize HCS 41
CN(C)C(Cc1ccccc1)C(=O)c1ccccc1 (stereo not drawn)	BaF3 parental 34
CC(=O)NC(Cc1ccc(N(CCCl)CCCl)cc1)C(=O)NC(C(=O)O)C(C)C (stereo not drawn)	none
Cc1cccc(-c2nc3ccc(C(=O)N4CCC5(CC4)OCCO5)cc3nc2-c2cccc(C)c2)c1	none (no result: Ba/F3 V617F tox, b-catenin transl, BaF3 parental, MT stabilize HCS, APP transl inh)
O=C(Nc1ccc(OC(=O)N2CCCCC2)cc1)N1CCOCC1	APP transl inh 52
Clc1ccc(OCC#CCN2CCCCCC2)cc1	none
CCN1CCN(CC(c2ccccc2)c2ccccc2)CC1	none (no result: Ba/F3 V617F tox, b-catenin transl, BaF3 parental, MT stabilize HCS, APP transl inh)
CC1CCC(C(C)C)C(OC(=O)Cn2c(COc3ccccc3)[n+](C)c3ccccc32)C1 (stereo not drawn)	Ba/F3 V617F tox 99, BaF3 parental 101 (no result: MT stabilize HCS, APP transl inh)
CCOP(=S)(NN(Cc1ccccc1)C(=O)c1ccccc1)OCC	none
C[N+]1=C(/C=C/Nc2ccccc2)C(C)(C)c2ccccc21	Ba/F3 V617F tox 59, BaF3 parental 61
CCCNC1=C(C)C(=O)C2=C(C1=O)C(COC(N)=O)[C@]1(OC)C3NC3CN21 (stereo partly drawn)	Ba/F3 V617F tox 82, BaF3 parental 62 (no result: MT stabilize HCS, APP transl inh)
CCN(CC)c1ccc(CNCCc2ccccc2F)cc1	MT stabilize HCS 21
Nc1ccccc1C(=O)OCC(=O)c1ccc2c(c1)OCCO2	none
OC(c1cccc(Cl)c1)(c1cccc(Cl)c1)C1CN2CCC1CC2 (stereo not drawn)	none
COc1ccc(-c2cc(-c3ccccc3)[n+](C)c(-c3ccccc3)c2)cc1	Ba/F3 V617F tox 99, BaF3 parental 76
O=C(c1ccccc1)C(CN1CCCC1)c1ccccc1 (stereo not drawn)	APP transl inh 92
CCOC(=O)C(O)(c1ccc(N(CC)S(=O)(=O)c2ccc(C)cc2)cc1)C(F)(F)F (stereo not drawn)	none
CCOc1ccccc1-n1c(O)c(C=NCCCN(CC)CC)c(=O)[nH]c1=O	none
CC/C(=N\NC(=S)Nc1ccccc1)c1c(O)[nH]c(=O)[nH]c1=O	none (no result: MT stabilize HCS, APP transl inh)
CC1(C)CN=C(NCc2ccccc2Cl)S1	none (no result: b-catenin transl)
CC(C)(C)n1c(O)c(C=Nc2ccc3c(c2)CCC3)c(=O)[nH]c1=O	BaF3 parental 63
Cc1ccc(CNCCc2ccccc2F)cc1	none
COC(=O)CSC1=NN1c1cc(C)nc(N)n1	none
O=C1NC(=O)C(CCc2ccncc2)(Cc2cccc(Cl)c2Cl)C(=O)N1c1ccc(Br)cc1 (stereo not drawn)	b-catenin transl 95, MT stabilize HCS 19
COC(=O)C1CN(C#N)N(c2ccc(Cl)cc2)C12c1ccccc1-c1ccccc12 (stereo not drawn)	Ba/F3 V617F tox 95, BaF3 parental 29, APP transl inh 94, IEC-6 cytotox 46 (no result: b-catenin transl)
O=C(c1ccco1)c1cn(Cc2ccc(Cl)cc2)c2ccccc12	MT stabilize HCS 5.6 (no result: b-catenin transl)
COc1ccc(C(=O)O/N=C(/C(N)=O)P(=O)(OC(C)C)OC(C)C)cc1	none (no result: MT stabilize HCS, APP transl inh)
